In the library only some 2.5% were active in any assay of this set; here they are far more common.
UHRF1 binding = human UHRF1 methylated DNA binding inhibitors; AID 687016; 370,000 compounds, 0.75% hits; inhibition, % at 4.4 µM; UHRF1 binding to methylated oligo, TR-FRET; Q96T88; in the data active = inhibition above about 21%;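 note: UHRF1 SRA domain binding a hemimethylated CpG hairpin DNA probe; 0% = median of test compound wells and 100% = reference inhibitor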
HCV NS3 hel inh = blocks Hepatitis C virus NS3 helicase unwinding | inhibition, % at 10.9 µM | NS3 helicase DNA unwinding, Cy5 molecular beacon fluorescence | 290,000 compounds, 0.56% hits;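 active = inhibition above the mean of all tested compounds plus 3 SD, set per campaign, cut at about 35% in these data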;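 note: 0% = DMSO wells and 100% = thioflavine S control wells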
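Material: hepatitis C virus NS3 helicase domain fragment enzyme; measured by: Cy5 fluorescence, 0 and 60 min reads; control set: DMSO and thioflavine S; incubation: 60 min unwinding reaction at 25 °C after ATP addition; read-out basis: % inhibition from 60/0 min fluorescence ratio, DMSO 0%, thioflavine S 100%; repeats: singlicate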
DSG3 Ab inh = human desmoglein-3 autoantibody binding inhibition. binding (percent of control), % at 10 µM. P32926. 310,000 compounds, 0.48% hits. DSG3-coupled beads, scFv-anti-DSG3-GFP binding, flow cytometry; active compounds read low;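 active = binding more than 3 SD below its plate's average and above zero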;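 note: hits lower antibody fragment binding to DSG3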
MBD2 DNA inh = inhibitors of human MBD2 binding to methylated oligonucleotide; Q9UBB5; inhibition, % at 4.4 µM; TR-FRET; 370,000 compounds, 0.31% hits; in the data active = inhibition above about 13%
Target sequence (Q9UBB5 whole entry, looked up): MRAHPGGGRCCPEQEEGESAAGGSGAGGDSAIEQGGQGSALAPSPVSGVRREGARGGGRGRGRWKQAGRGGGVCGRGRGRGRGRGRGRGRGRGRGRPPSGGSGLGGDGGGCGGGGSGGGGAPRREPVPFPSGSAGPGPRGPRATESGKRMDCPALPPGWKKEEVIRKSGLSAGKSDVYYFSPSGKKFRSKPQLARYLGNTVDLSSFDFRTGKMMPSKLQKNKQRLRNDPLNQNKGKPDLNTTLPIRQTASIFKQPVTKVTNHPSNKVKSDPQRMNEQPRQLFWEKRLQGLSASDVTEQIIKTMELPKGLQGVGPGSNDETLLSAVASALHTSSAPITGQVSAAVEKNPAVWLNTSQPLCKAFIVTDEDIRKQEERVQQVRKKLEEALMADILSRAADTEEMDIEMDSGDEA
DNMT1 block = DNMT1 (human) enzyme inhibition | inhibition (reported as % activation of signal), % at 10 µM | DNMT1 molecular beacon, Hinp1I cleavage, fluorescence | 360,000 compounds, 0.83% hits | P26358; in the data active = inhibition above about 50%
SUMO1 PPI mod = alters human SUMO1 binding to SIM partners. AID 602429. SUMO1 binding to a labelled peptide, TR-FRET, 1 h. P63165. inhibition, % at 20 µM. 360,000 compounds, 0.33% hits; in the data active = inhibition above about 37%
Target sequence (P63165 whole entry, looked up): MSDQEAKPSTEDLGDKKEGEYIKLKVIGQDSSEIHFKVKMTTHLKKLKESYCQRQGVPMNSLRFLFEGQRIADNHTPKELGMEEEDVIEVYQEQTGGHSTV
Numbers without * were called inactive.

For CC(C)(CN1CCN(Cc2ccccc2)CC1)NS(=O)(=O)c1ccccc1 the results were UHRF1 binding 22*, HCV NS3 hel inh -6, DSG3 Ab inh 88, MBD2 DNA inh 4, DNMT1 block 3 and SUMO1 PPI mod 2.
For CCOc1cc(CN2CCN(c3ncccn3)CC2)ccc1OC the results were UHRF1 binding -2, HCV NS3 hel inh -13, DSG3 Ab inh 84*, MBD2 DNA inh 2, DNMT1 block 1 and SUMO1 PPI mod 1.
For COc1ccc(CN2CCNC(=O)C2CC(=O)N(C)CC2CCOCC2)cc1C (stereo not given) the results were UHRF1 binding 31*, HCV NS3 hel inh -1, DSG3 Ab inh 96, MBD2 DNA inh 0, DNMT1 block -2 and SUMO1 PPI mod 0.
CCCC(=O)Nc1ccc2oc(-c3ccncc3)nc2c1 was read as UHRF1 binding -5, HCV NS3 hel inh -2, DSG3 Ab inh 84, MBD2 DNA inh -5, DNMT1 block -6 and SUMO1 PPI mod 3.
For Cc1nn(C)c(C)c1N1C(=O)c2cccc3c(Br)ccc(c23)C1=O the results were UHRF1 binding 22*, HCV NS3 hel inh 15, DSG3 Ab inh 110, MBD2 DNA inh 0, DNMT1 block 4 and SUMO1 PPI mod -28.
`Cc1[nH]c2ccccc2c1SCC(=O)N1CCC(C)CC1` gave UHRF1 binding 25*, HCV NS3 hel inh -5, DSG3 Ab inh 98, MBD2 DNA inh 2, DNMT1 block -2 and SUMO1 PPI mod 5.
For COc1ccccc1Cc1c(C(C)(C)C)nc2ccc(C)cn12 the results were UHRF1 binding 23*, MBD2 DNA inh 2, DNMT1 block -5 and SUMO1 PPI mod -1.
CC1C/C(=C/c2cccs2)C(=O)/C(=C/c2cccs2)C1 (stereo not given) was read as UHRF1 binding 28*, HCV NS3 hel inh 32, DSG3 Ab inh 101, MBD2 DNA inh 2, DNMT1 block 8 and SUMO1 PPI mod -9.
Screening Cc1nc2sc(C(=O)NC3CC3)c(N)c2c(C)c1Cl returned UHRF1 binding -5 and MBD2 DNA inh -3.
Screening CCN(CC)C(=O)C1=C(C)N(Cc2ccc(C(C)(C)C)cc2)C(=O)C(CC(=O)NCCc2ccccn2)C1 (stereo not given) returned UHRF1 binding 0, MBD2 DNA inh -1, DNMT1 block 4 and SUMO1 PPI mod -1.
`N#Cc1c(N2CCCC(O)C2)nc(N)c2c(N)nc3c(c12)CC(=O)N3C12CC3CC(CC(C3)C1)C2` (stereo not given) gave UHRF1 binding -8, HCV NS3 hel inh -29, MBD2 DNA inh -2, DNMT1 block 84* and SUMO1 PPI mod 56*.
For COc1ccc(-c2nc(-c3ccccc3)c(-c3cc([N+](=O)[O-])ccc3C)[nH]2)cc1O the results were UHRF1 binding 0, HCV NS3 hel inh -17, DSG3 Ab inh 106, MBD2 DNA inh 6, DNMT1 block -12 and SUMO1 PPI mod 5.
`CC(C)OCCCn1c(=NC(=O)c2cccs2)c(C#N)cc2c(=O)n3ccccc3nc21` gave UHRF1 binding 30*, HCV NS3 hel inh 24, DSG3 Ab inh 112, MBD2 DNA inh 6, DNMT1 block 8 and SUMO1 PPI mod -21.
For CC1(C)CC(=O)c2sc(NC(=O)CN3CCCCC3)nc2C1 the results were UHRF1 binding 2, HCV NS3 hel inh -5, DSG3 Ab inh 114, MBD2 DNA inh 2, DNMT1 block 1 and SUMO1 PPI mod -3.
COCC(C)OC(=O)/C(C#N)=C\c1coc2ccc(C)cc2c1=O (stereo not given) was read as UHRF1 binding 45*, HCV NS3 hel inh -9, DSG3 Ab inh 96, MBD2 DNA inh -2, DNMT1 block 3 and SUMO1 PPI mod 0.
For Cc1cc(C)cc(NC(=O)NN2C(C)CCCC2C)c1 (stereo not given) the results were UHRF1 binding 0, HCV NS3 hel inh -18, DSG3 Ab inh 96, MBD2 DNA inh 13, DNMT1 block 2 and SUMO1 PPI mod 54*.
For C/C=C/c1ccc(OCCCCNCc2ccco2)c(OC)c1 the results were UHRF1 binding 2, HCV NS3 hel inh -20, DSG3 Ab inh 121, MBD2 DNA inh -2, DNMT1 block -11 and SUMO1 PPI mod -1.
Screening O=C(/C=C/c1ccccc1)NC(=S)Nc1ccc(N2CCOCC2)cc1 returned UHRF1 binding -3, HCV NS3 hel inh 3, DSG3 Ab inh 76*, MBD2 DNA inh -6, DNMT1 block -2 and SUMO1 PPI mod -4.
`Cc1cc(C(=O)NCc2cccnc2)cs1` gave HCV NS3 hel inh 8, DSG3 Ab inh 105, DNMT1 block -1 and SUMO1 PPI mod 5.
`O=C(Cn1nnc(-c2ccccc2)n1)N/N=C/c1cc([N+](=O)[O-])ccc1O` gave UHRF1 binding -2, HCV NS3 hel inh 2, DSG3 Ab inh 113, MBD2 DNA inh -2, DNMT1 block -1 and SUMO1 PPI mod -6.
`COC(=O)C1=C(C)C(c2ccc(OC)cc2)NC(=O)N1` (stereo not given) gave UHRF1 binding 1, HCV NS3 hel inh 2, DSG3 Ab inh 102, MBD2 DNA inh -3, DNMT1 block 6 and SUMO1 PPI mod -1.
Screening CCOc1cc(C(=O)N/N=C/c2ccoc2)cc(OCC)c1OCC returned UHRF1 binding -2, HCV NS3 hel inh -1, DSG3 Ab inh 110, MBD2 DNA inh 2, DNMT1 block 3 and SUMO1 PPI mod -3.
`CCOC(=O)[C@]12CCCC=C1N(Cc1ccc(OC)cc1)C(=O)[C@@H]2CC(=O)N1CCCC1` gave UHRF1 binding 6 and MBD2 DNA inh 4.
Screening Cc1cc(/C=C(/C#N)c2nc3ccccc3[nH]2)c(C)n1-c1ccccc1C(=O)O returned UHRF1 binding -2, HCV NS3 hel inh 16, DSG3 Ab inh 100, MBD2 DNA inh -10, DNMT1 block 43 and SUMO1 PPI mod 11.
Screening CCCOC(=O)CCc1n[nH]c(=O)[nH]c1=O returned UHRF1 binding -1, HCV NS3 hel inh 1, MBD2 DNA inh -1, DNMT1 block 5 and SUMO1 PPI mod 3.
O=C(NCc1cc(Cl)cc(Cl)c1)c1ccc2nc(COCCO)[nH]c2c1 was read as UHRF1 binding 21*, MBD2 DNA inh 1, DNMT1 block -4 and SUMO1 PPI mod 3.
`COCCn1cnnc1SCC(=O)Nc1sc2c(c1C#N)CCC2` gave UHRF1 binding -2, DSG3 Ab inh 99, MBD2 DNA inh 1, DNMT1 block 17 and SUMO1 PPI mod 4.
